High-throughput results from PubChem BioAssay.
This is a sample that favours compounds with a hit; in the whole collection about 1.8% have one here.
Scp-1 inhibitor: Scp-1 (human) phosphatase inhibition. inhibition, % at 20 µM. Q9GZU7. AID 493091. hit rate 0.88% among 340,000. Recombinant Scp1, phosphopeptide, malachite green phosphate absorbance;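 active = inhibition above about 50% at 20 µM, limit read from the data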
Target sequence (Q9GZU7 76-261 limits assumed): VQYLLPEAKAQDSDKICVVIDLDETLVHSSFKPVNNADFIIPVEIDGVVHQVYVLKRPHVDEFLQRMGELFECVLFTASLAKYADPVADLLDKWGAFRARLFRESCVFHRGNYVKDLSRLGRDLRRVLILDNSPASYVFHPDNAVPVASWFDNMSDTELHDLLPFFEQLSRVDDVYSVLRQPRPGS
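Assay system: SCP-1 catalytic fragment, aa 76-261 | Buffer or medium: Tris acetate buffer pH 5.5 with MgCl2 and Tween-20 | Compound: One concentration, 20 µM, with 1.0% DMSO | Also added: Phospho 17-mer peptide substrate | Signal: Absorbance at 630 nm | Incubation: 45 min enzyme reaction at room temperature | Measure: % inhibition of SCP-1 phosphate liberation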
STEP block: blocks human striatal-enriched tyrosine phosphatase; inhibition, % at 20 µM; recombinant STEP, OMFP fluorogenic substrate, fluorescence; P54829; hit rate 0.25% among 360,000; AID 588621;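 active = inhibition at 20 µM, scaled per plate between control wells, above about 37%, limit read from the data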
Target sequence (P54829 whole entry, looked up): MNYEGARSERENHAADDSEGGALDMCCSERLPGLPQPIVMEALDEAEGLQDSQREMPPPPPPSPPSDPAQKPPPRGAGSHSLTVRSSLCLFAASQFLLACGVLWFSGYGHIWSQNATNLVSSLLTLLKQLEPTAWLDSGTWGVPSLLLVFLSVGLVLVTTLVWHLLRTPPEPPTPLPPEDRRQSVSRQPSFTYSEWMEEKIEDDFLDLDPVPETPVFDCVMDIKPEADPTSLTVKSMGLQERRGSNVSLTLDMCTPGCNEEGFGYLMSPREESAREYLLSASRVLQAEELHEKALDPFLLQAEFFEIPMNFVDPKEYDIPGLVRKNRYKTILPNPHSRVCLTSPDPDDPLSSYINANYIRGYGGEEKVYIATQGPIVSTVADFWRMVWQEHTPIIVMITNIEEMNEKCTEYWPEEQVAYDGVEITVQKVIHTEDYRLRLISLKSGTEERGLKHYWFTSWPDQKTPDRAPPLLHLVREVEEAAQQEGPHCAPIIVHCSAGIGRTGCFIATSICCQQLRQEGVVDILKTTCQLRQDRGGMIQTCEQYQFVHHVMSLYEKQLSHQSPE
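Material: STEP (striatal-enriched tyrosine phosphatase) enzyme, cell-free | Medium: 50 mM Bis-Tris pH 6.0 with 2.5 mM DTT and 0.005% Tween 20 | Read-out: Percent inhibition scaled to no-enzyme and uninhibited-enzyme controls, plate-pattern corrected | Signal: Fluorescence read at 480 nm ex / 540 nm em | Times: 20 min reaction, room temperature, in the dark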
DNMT1 inh: inhibitors of human DNMT1; P26358; DNMT1 molecular beacon, Hinp1I cleavage, fluorescence; inhibition (reported as % activation of signal), % at 10 µM; hit rate 0.83% among 360,000; in the data active = inhibition above about 50%
HKDC1 inhibitor: inhibitors of human hexokinase HKDC1; inhibition, % at 20 µM; hit rate 0.16% among 340,000; Q2TB90; AID 493160; recombinant HKDC1, G6PDH/diaphorase resazurin coupled fluorescence;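 active = inhibition above about 35% when tested at 20 µM, limit read from the data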
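Assay system: in-house recombinant HK5 (HKDC1) enzyme. Input: HKDC1 at 5 µg/mL. Medium: Tris pH 8.0 buffer with MgCl2, Tween-20, BSA, BME. Dosing: single 20 µM dose. Schedule: 90 min reaction incubation at room temperature, dark. Signal: resazurin-to-resorufin fluorescence via G6PDH and diaphorase coupling, 525/613 nm. Controls: DMSO-enzyme wells negative, buffer-substituted wells positive.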
LMPTP block: blocks human LMPTP phosphatase | P24666 | recombinant LMPTP-A, OMFP fluorogenic substrate, fluorescence intensity | inhibition, % at 20 µM | hit rate 0.22% among 360,000 | AID 651560;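 active = compounds that cut the enzyme signal by at least half of the control window in the single-dose screen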
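Test system: LMPTP-A phosphatase enzyme. Amount: LMPTP-A at 0.625 nM final in the reaction. Reagent: OMFP substrate, 400 µM final. Times: 50 min at room temperature. Signal: endpoint fluorescence intensity from OMFP dephosphorylation. Read-out basis: % inhibition. Benchmarks: no-enzyme and uninhibited controls.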
SUMO1-SIM PPI: SUMO1-SIM interaction modulation; P63165; SUMO1 binding to a labelled peptide, TR-FRET, 1 h; inhibition, % at 20 µM; hit rate 0.33% among 360,000; in the data active = inhibition above about 37%
Scp1 confirm: Scp-1 (human) inhibition, single-dose confirmed. hit rate 61% among 2,500. AID 540281. inhibition, % at 20 µM. recombinant SCP-1 catalytic domain, phosphate release, malachite green absorbance. shares compounds with Scp-1 inhibitor
Scp-1 MG ctr: interferes with malachite green readout, flagging false Scp-1 hits. apparent inhibition (interference), % at 20 µM. Colorimetric interference counterscreen, malachite green absorbance 630 nm. shares compounds with Scp-1 inhibitor. 2,500 tested, under 10 active;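 also: compounds added after enzyme reaction finished so only phosphate colour detection is probed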
Scp1 DSF: Scp-1 (human) binding by thermal shift | shares compounds with Scp-1 inhibitor | Recombinant SCP1, Sypro Orange thermal shift Tm | thermal shift relative to vanadate control, % at 40 µM | hit rate 25% among 1,500 | AID 540329;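 active = substances whose mean melting-temperature shift, as a percentage of the reference inhibitor's shift, reaches about 5.3%, limit read from the data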
HKDC1 act conf: confirmation of human HKDC1 activators. shares compounds with HKDC1 inhibitor. recombinant HKDC1, G6PDH/diaphorase resazurin fluorescence; active compounds read low. inhibition, % at 20 µM. hit rate 14% among 740. AID 504708;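 active = inhibition at or below a set negative limit, negative inhibition meaning the enzyme was activated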
DNMT1 confirm: DNMT1 inhibition confirmation, single concentration; DNMT1 molecular beacon HinP1I cleavage, fluorescence; inhibition, % at 10 µM; shares compounds with DNMT1 inh; hit rate 8% among 2,300;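 active = average inhibition of at least 30% in the single-concentration confirmation test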
Beacon interf: shows spectral interference in the DNMT1 beacon assay; shares compounds with DNMT1 inh; DNMT1 molecular beacon spectral interference counterscreen, fluorescence 485/520; activation (fluorescence interference), % at 10 µM; hit rate 1% among 2,300; AID 602387;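 active = activation of at least 30% at 10 µM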;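 also: DNMT1 catalytic domain with a HinP1I cleavage step and a FAM/dabcyl DNA beacon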
STEP conf: confirmation of human STEP phosphatase inhibitors; inhibition, % at 20 µM; hit rate 32% among 520; recombinant STEP, OMFP fluorogenic substrate, fluorescence; shares compounds with STEP block; call rule not given here
Hits are given with their value; . = inactive; / = not tested or not shown.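 The calls were made as follows, unless noted: active = inhibition of at least 30% at 20 µM; inactive = the rest.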

SMILES	Scp-1 inhibitor	STEP block	DNMT1 inh	HKDC1 inhibitor	LMPTP block	SUMO1-SIM PPI	Scp1 confirm	Scp-1 MG ctr	Scp1 DSF	STEP conf	others
CC(=O)n1cc(N(C(=O)CCl)c2ccc(Cl)cc2)c2ccccc21	.	.	.	58	.	.	/	/	/	/	HKDC1 act conf=.
CC(C)(C)N1C(=O)c2ccc(C(=O)O)cc2C1=O	.	.	.	.	.	.	/	/	/	/
Cn1c(NNC(=O)CCC2CCCCC2)cc(=O)n(C)c1=O	.	.	.	.	.	.	.	.	/	/
CCCCC(=O)Nc1ccc(C(=O)NNC(=O)c2ccc(C)c(Br)c2)cc1	102	74	81	.	78	.	71	.	.	40	DNMT1 confirm=.;Beacon interf=.
O=C1C=CC(=O)c2c(O)c(CO)c(CO)c(O)c21	85	94	114	49	93	118	/	/	/	/	HKDC1 act conf=.
Fc1ccccc1Nc1nc2ccccc2o1	.	.	.	.	.	.	/	/	/	/
COc1ccccc1N1CCN(C(=O)c2cn(C)c3ccc(S(=O)(=O)N4CCOCC4)cc3c2=O)CC1	.	.	.	.	.	.	/	/	/	/
Cc1c(CC(=O)O)c(=O)oc2c(C)c(OCc3ccc(F)cc3Cl)ccc12	64	98	.	.	85	84	68	.	.	62
CC(=O)Oc1ccc(/C=N\NC(=O)c2cc3c(ccc4ccccc43)o2)cc1	92	90	.	.	.	.	69	.	.	.
O=C(COC(=O)c1ccccc1)NCCC1=CCCCC1	.	.	.	.	.	.	/	/	/	/
CCCCn1c(N)c(N(CC)C(=O)C2=COCCO2)c(=O)[nH]c1=O	.	.	.	.	.	.	/	/	/	/
CCc1ccc(OCC(=O)Nc2ccc(-c3nc4ccccc4o3)c(O)c2)cc1	100	66	77	.	.	.	73	.	.	19	DNMT1 confirm=.;Beacon interf=.
Clc1ccc2c(SCC3CO3)c3ccccc3nc2c1 (stereo not drawn)	101	62	.	.	.	.	.	.	/	.
CCc1c(C)[nH]n(-c2ccc(Oc3ccccc3)c(S(=O)(=O)O)c2)c1=O	79	53	66	.	.	.	80	.	.	36
Cc1ccc(NCc2ccccc2OCc2ccccc2F)cc1	.	.	.	.	.	.	/	/	/	/
Cn1c(=O)c2c(ncn2CCOC(=O)C(C)(C)Oc2ccc(Cl)cc2)n(C)c1=O	/	.	.	/	.	.	/	/	/	/
C/C(=N\NC(=O)c1ccccc1O)c1ccc(NC(=O)Cc2ccccc2)cc1	101	84	.	.	59	.	84	.	.	79
O=[N+]([O-])c1ccc(O)c(Nc2ncnc3ccccc23)c1	98	97	.	.	91	.	81	.	.	36
CCC(=O)c1ccc(OCC(O)CN2CCN(S(=O)(=O)c3ccc(NC(C)=O)cc3)CC2)cc1 (stereo not drawn)	.	.	.	.	.	.	/	/	/	/
Cc1cc(NC(=O)CN2C(=O)NC3(CCCCC3C)C2=O)no1 (stereo not drawn)	.	.	.	.	.	.	/	/	/	/
Nc1ccc2c(c1)C(=O)c1ccccc1-2	.	.	.	.	.	.	/	/	/	/
NC(=S)NNC(=O)c1cccc(Cl)c1	.	.	.	.	.	.	/	/	/	/
COc1ccccc1/C=N/NC(=O)c1ccc2c(c1)OCO2	.	.	.	.	.	.	/	/	/	/
O=C(O)c1ccc(/C=N/NC(=O)c2cc(-c3ccc4c5c(cccc35)CC4)n[nH]2)cc1	76	52	.	.	.	.	67	.	.	.
COc1ccc(-c2cnnc(N/N=C/c3ccc(-c4ccc([N+](=O)[O-])cc4)o3)n2)cc1	108	50	.	.	57	.	49	.	.	.
SMILES	Scp-1 inhibitor	STEP block	DNMT1 inh	HKDC1 inhibitor	LMPTP block	SUMO1-SIM PPI	Scp1 confirm	Scp-1 MG ctr	Scp1 DSF	STEP conf	others
Cc1csc2c(=O)sc(NC(=O)c3cccs3)nc12	97	95	.	.	69	.	63	.	.	.
O=C(N/N=C/c1cc(Br)c(Br)o1)c1cc2ccccc2o1	111	56	.	.	.	.	61	.	.	.
COc1cc(NS(=O)(=O)c2ccc(NC(=O)c3ccc(F)cc3)cc2)ncn1	.	.	.	.	.	.	/	/	/	/	HKDC1 act conf=.
O=C(Nc1nc(-c2ccccc2)cs1)c1cccnc1	.	.	.	.	.	.	/	/	/	/
Clc1ccc(Br)cc1-c1nc(-c2ccncc2)no1	102	65	.	.	72	.	35	.	.	.
O=C(Nc1ccccc1)c1ccc(NCCN2C(=O)CCC2=O)c([N+](=O)[O-])c1	.	.	.	.	.	.	/	/	/	/
CCc1ccc(NC(=O)CS(=O)CC(=O)Nc2ccc(N3CCOCC3)cc2)cc1 (stereo not drawn)	79	72	.	.	63	.	88	.	.	.
CCOC(=O)CN1C(=O)S/C(=C/c2ccc(OCc3ccc(C(=O)O)cc3)cc2)C1=O	93	78	.	.	.	.	67	.	.	50
CCNC(=O)C1CCCN(C(=O)c2ccc(-c3ccccc3)cc2)CC1 (stereo not drawn)	/	.	.	/	.	.	/	/	/	/
O=[N+]([O-])c1ccc(C=NNC(=S)NN=Cc2ccc([N+](=O)[O-])cc2)cc1	88	96	88	.	75	92	55	.	12	.	DNMT1 confirm=.;Beacon interf=.
O=C(/C=C/c1ccc(Cl)cc1)NC(=S)Nc1ccc(C(=O)O)cc1	96	92	.	.	67	.	88	.	.	50
Cc1c(CC(=O)O)c(=O)oc2c(C)c(OCc3ccc(F)cc3F)ccc12	.	.	.	.	.	.	/	/	/	/
